Here are results for five molecules from ChEMBL document CHEMBL2150980 (Eur J Med Chem, 2012).

Molecules are shown by their SMILES.

Assay [1] concerns the target T1, Alpha-1A adrenergic receptor (Homo sapiens, UniProt P35348).
T1 sequence (P35348 whole entry): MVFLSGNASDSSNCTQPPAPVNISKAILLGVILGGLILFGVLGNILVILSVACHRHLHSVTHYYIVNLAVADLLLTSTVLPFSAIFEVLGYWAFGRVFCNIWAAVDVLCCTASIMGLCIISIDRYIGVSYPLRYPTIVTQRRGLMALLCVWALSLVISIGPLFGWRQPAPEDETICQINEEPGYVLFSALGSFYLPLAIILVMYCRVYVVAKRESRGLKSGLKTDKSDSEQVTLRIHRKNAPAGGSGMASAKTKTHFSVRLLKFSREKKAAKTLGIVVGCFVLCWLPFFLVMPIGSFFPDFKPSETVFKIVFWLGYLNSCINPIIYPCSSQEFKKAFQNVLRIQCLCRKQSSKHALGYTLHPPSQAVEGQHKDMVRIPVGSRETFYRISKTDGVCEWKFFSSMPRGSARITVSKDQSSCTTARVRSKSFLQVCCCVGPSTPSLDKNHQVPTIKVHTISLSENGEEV
Description: Displacement of [3H]prazosin from human cloned alpha1A adrenoceptor expressed in CHO cell membranes after 30 mins by liquid scintillation counter. Summed up: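 Membranes incubated 30 min at 25 °C with 0.5 nM [3H]-prazosin ± compound (0.3–1000 nM) in 50 mM buffer, pH 7.7, containing pargyline and 0.1% ascorbic acid. Unlabelled prazosin defined nonspecific binding. GF/B filtration, scintillation counting.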
(In general: In a radioligand displacement assay an active substance lowers the binding of a labelled ligand.)

The target of assay [2] is T2, Alpha-1A adrenergic receptor (Rattus norvegicus, UniProt P43140).
T2 sequence (P43140 whole entry): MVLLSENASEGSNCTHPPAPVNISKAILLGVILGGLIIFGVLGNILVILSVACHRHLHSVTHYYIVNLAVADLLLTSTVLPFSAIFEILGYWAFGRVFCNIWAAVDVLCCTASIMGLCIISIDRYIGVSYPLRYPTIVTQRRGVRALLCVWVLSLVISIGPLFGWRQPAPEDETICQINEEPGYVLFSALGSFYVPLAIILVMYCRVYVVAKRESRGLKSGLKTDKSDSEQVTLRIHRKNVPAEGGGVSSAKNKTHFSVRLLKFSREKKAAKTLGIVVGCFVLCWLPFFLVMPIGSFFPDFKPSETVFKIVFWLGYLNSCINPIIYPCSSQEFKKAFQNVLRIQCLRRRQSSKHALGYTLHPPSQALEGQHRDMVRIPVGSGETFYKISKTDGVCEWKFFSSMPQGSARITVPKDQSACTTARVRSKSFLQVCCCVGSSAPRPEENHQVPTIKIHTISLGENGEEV
Briefly: Antagonist activity at alpha1A adrenoceptor in Sprague-Dawley rat prostate assessed as inhibition of noradrenaline-induced contractions after 30 mins. The assay is classed as functional, tissue-based, Prostate gland. The note with it: read-out: pA2 (converted). The method, boiled down:
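Rat (200–250 g) prostatic strips, 8–10 mm × 1–2 mm, held at 2 g resting tension in modified Krebs (NaCl 118.0, KCl 4.7, CaCl2 2.5, MgSO4 1.18, NaHCO3 25.0, KH2PO4 1.18, glucose 5.5 mM).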

For assay [3], the target named is T3, Alpha-1B adrenergic receptor (Rattus norvegicus, UniProt P15823).
T3 sequence (P15823 whole entry): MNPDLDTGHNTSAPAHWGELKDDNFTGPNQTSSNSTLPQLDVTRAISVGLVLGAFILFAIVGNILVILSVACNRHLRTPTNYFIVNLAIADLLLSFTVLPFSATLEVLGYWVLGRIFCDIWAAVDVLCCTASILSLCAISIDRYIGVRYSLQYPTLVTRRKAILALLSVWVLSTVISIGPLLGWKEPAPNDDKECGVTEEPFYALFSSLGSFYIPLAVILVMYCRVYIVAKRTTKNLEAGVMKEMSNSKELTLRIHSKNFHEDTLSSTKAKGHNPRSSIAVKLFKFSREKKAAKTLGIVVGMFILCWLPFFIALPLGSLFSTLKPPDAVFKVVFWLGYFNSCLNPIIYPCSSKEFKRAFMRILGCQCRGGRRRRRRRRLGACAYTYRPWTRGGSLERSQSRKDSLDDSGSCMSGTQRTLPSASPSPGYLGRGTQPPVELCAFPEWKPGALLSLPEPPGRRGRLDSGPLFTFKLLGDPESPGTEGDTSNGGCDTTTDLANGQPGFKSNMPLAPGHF
Briefly: Antagonist activity at alpha1B adrenoceptor in Sprague-Dawley rat spleen assessed as inhibition of phenylephrine-induced contractions after 30 mins. The format is functional, tissue-based. As to conditions: read-out: pA2 (converted).

The target of assay [4] is T4, Alpha-1D adrenergic receptor (Homo sapiens, UniProt P25100).
T4 sequence (P25100 whole entry): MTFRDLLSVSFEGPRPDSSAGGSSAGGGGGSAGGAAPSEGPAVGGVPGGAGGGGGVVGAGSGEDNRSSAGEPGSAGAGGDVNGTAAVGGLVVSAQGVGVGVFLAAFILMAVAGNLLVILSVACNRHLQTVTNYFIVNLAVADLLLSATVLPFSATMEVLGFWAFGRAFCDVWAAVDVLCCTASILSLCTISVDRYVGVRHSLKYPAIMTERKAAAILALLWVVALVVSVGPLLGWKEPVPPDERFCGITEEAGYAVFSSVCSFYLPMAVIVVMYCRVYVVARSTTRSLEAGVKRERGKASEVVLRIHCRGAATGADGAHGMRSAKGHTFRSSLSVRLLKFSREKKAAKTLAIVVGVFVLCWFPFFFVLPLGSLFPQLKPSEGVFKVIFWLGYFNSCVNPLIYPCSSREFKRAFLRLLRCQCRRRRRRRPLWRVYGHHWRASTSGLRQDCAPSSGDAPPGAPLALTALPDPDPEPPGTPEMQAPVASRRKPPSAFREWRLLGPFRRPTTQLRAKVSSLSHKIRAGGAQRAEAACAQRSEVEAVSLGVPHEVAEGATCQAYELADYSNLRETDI
Briefly: Displacement of [3H]prazosin from human cloned alpha1D adrenoceptor expressed in CHO cell membranes after 30 mins by liquid scintillation counter.

Consider `COc1cccc(OC)c1OCCNC[C@H]1COc2cccc(Cl)c2O1.Cl`, for which the Ki in assay [1] is 0.891 nM; in assay [4] it was 0.708 nM. Further, the Kb is 0.912 nM in assay [2] and 8.91 nM in assay [3].
The like results for `COc1cccc(OC)c1OCCNC[C@H]1COc2cccc(O)c2O1.Cl` were, in that order, 2.19 nM, 8.91 nM, 50.1 nM and 15.8 nM.
The like results for `COc1cccc(OC)c1OCCNC[C@H]1COc2cccc(OC)c2O1.Cl` were, in that order, 0.912 nM, 0.372 nM, 2.82 nM and 0.263 nM.
In the same order, the values of `COc1cccc(OC)c1OCCNC[C@H]1COc2cccc(F)c2O1.Cl` are 0.646 nM, 0.49 nM, 1.2 nM and 2.75 nM.
For `COc1cccc(OC)c1OCCNC[C@H]1COc2c(OC)cccc2O1.Cl`, the Ki in assay [1] was 24 nM; in assay [4] it was 79.4 nM. Further, the Kb was 39.8 nM in assay [2] and 16.6 nM in assay [3].

The term Ki denotes the equilibrium dissociation constant of an inhibitor or competing ligand from its target.
